S1P1 ag-PAM = agonists and agonism potentiators of human S1P1 receptor. 0.57% of 56,000 active. AID 449. S1P1 CRE-bla cells, forskolin, beta-lactamase FRET, potentiator mode; S1P1 agonist co-added at EC20, 2 nM; 100% = saturating reference agonist, 0% = basal. activation, % at 9.5 µM. P21453;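 active means activation above a cutoff set at the mean activation of all tested compounds plus 3 SD, cut at about 54% in these data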;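 further: forskolin at 4 µM as EC80 and the EC20 agonist is SEW2871; 100% = SEW2871 at its EC100 plus forskolin at EC80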
Htt clearance = compounds clearing mutant huntingtin protein. HeLa Exon1htt(103Q)mCFP, aggregate imaging; zero = plate's median compound well. inhibition, % at 1.5 µM. 0.42% of 47,000 active;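 active means inhibition of aggregate fluorescence above about 70%, also judged a hit by eye on the cell image, limit read from the data, passing the limit was not always enough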;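 further: cells exposed to compound for three days before fixation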
S1P3 ag = agonists of human S1P3 receptor. activation, % at 4.5 µM. S1P3 NFAT-BLA reporter cells, agonism, FRET ratio; relative to 1 µM S1P, basal subtracted. 0.1% of 60,000 active. Q99500;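 active means activation above the screen-wide mean plus 3 SD, cut at about 4.5% in these data, passing the limit was not always enough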
Target sequence (Q99500 whole entry, looked up): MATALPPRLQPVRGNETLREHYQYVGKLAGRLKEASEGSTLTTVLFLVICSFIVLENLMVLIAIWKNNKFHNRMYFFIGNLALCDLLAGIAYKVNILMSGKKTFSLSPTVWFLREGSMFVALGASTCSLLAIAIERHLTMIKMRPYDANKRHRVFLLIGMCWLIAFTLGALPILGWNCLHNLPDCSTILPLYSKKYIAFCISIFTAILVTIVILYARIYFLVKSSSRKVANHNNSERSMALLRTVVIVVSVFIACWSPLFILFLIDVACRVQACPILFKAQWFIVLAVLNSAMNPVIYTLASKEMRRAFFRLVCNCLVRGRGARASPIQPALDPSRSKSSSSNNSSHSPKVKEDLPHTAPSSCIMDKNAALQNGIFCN
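Material: Human S1P3 NFAT-BLA reporter CHO cells | Incubation: Overnight plating, 4 h compound 37 °C, 2 h substrate RT | Signal: FRET β-lactamase substrate fluorescence, excitation 405 nm, 460/535 nm emission ratio, background-subtracted | Compound: 4.5 µM final, single dose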
MMP13 inh = blocks human MMP13 activity; P45452; MMP-13 fTHP FRET cleavage, Mca fluorescence; inhibition, % at 4 µM; 0.07% of 65,000 active; AID 570;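 active means inhibition above the mean of compound-free control plate wells plus 3 SD, cut at about 14% in these data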;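 further: 0% = DMSO wells and 100% = wells with reference MMP-13 inhibitor after basal subtraction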
The depositor's hits bear a star. This is a sample that favours compounds with a hit; in the whole collection about 0.78% have one here.

What do the screens show for `Cc1cccc(N2CCN(C(=O)CSCc3c(C)noc3C)CC2)c1C`?
S1P1 ag-PAM: 82*; S1P3 ag: -1; MMP13 inh: 2

What do the screens show for `O=C(c1cc2c(s1)-c1ccccc1S(=O)(=O)C2)N1CCN(Cc2ccccc2)CC1`?
Htt clearance: 4

What do the screens show for `CC(=O)c1ccc(NC(=O)N2CCN(c3cccc(Cl)c3)CC2)cc1`?
S1P1 ag-PAM: 65*; Htt clearance: 19; S1P3 ag: -2; MMP13 inh: 3

Results for CCOc1ccc(-c2nnc(-c3ccccc3)o2)cc1 ?
Htt clearance: 23

Results for CN(Cc1ccccc1)c1nc2c(c(=O)[nH]c(=O)n2C)n1CCSc1ncccn1 ?
Htt clearance: 2

What do the screens show for `O=C(Nc1ccccc1)N1CCCC(c2nc(-c3ccc(F)cc3)no2)C1` (stereo not drawn)?
Htt clearance: 11

What do the screens show for `CCn1c2ccccc2c2cc(NC(=O)CSc3nnc(-c4ccccc4OC)n3N)ccc21`?
S1P1 ag-PAM: 2; Htt clearance: 76*; S1P3 ag: -1; MMP13 inh: 4

What do the screens show for `CC1=C(C(=O)OCc2ccc3c(c2)OCO3)C(c2ccc(F)cc2)NC(=O)N1` (stereo not drawn)?
S1P1 ag-PAM: 94*; Htt clearance: 52; S1P3 ag: -1; MMP13 inh: 0

Results for CC(C)c1cc(C(=O)O)n(-c2ccccc2)n1 ?
Htt clearance: 40

What do the screens show for `O=C1C2C3c4ccccc4C(c4ccccc43)C2C(=O)N1Cc1cccnc1` (stereo not drawn)?
Htt clearance: 39

How did Oc1ccc(-c2nnc(SCC3CCCCC3)o2)cc1 do in these assays?
S1P1 ag-PAM: 113*; S1P3 ag: 3; MMP13 inh: -6

Results for O=c1c2ccccc2nc2n1CCN2Cc1ccc(Cl)cc1 ?
S1P1 ag-PAM: 43; S1P3 ag: -1; MMP13 inh: -41

What do the screens show for `O=C(CCc1ccc(S(=O)(=O)N2CCOCC2)cc1)N1CCN(Cc2ccc3c(c2)OCO3)CC1`?
Htt clearance: -8

What do the screens show for `O=C(NCc1ccc2c(c1)OCO2)c1cccc(C(=O)NCc2ccc3c(c2)OCO3)c1`?
S1P1 ag-PAM: -6; S1P3 ag: -1; MMP13 inh: 21*

What do the screens show for `COCCCn1c(N)c(-c2nc3ccccc3n2C)c2nc3ccccc3nc21`?
Htt clearance: 10

Results for Cc1ccc(NN2C(=O)C=C(c3ccc(Cl)cc3)C2=O)cc1 ?
Htt clearance: -16

What do the screens show for `CCOc1ccc(-c2nc(-c3ccccc3C)no2)cc1`?
S1P1 ag-PAM: 110*; Htt clearance: -88; S1P3 ag: -1; MMP13 inh: 4

Results for CC(C)CCn1cnc2c1c(=O)n(C)c(=O)n2C ?
S1P1 ag-PAM: 19; Htt clearance: 73*; S1P3 ag: -1; MMP13 inh: 0

How did CCOC(=O)c1cn2c3c(c(F)c(F)cc3c1=O)SC(N1CCOCC1)=N2 do in these assays?
Htt clearance: 19

Results for CC(C)(C)c1cc(NC(=O)c2cccnc2)no1 ?
S1P1 ag-PAM: -8; Htt clearance: 78*; S1P3 ag: -1; MMP13 inh: -1

How did CCOc1ccc(-c2nnn(CC(=O)NCc3ccc4c(c3)OCO4)n2)cc1 do in these assays?
Htt clearance: 76*

What do the screens show for `CCCSc1nc(N2CCOCC2)c2c(c1C#N)CCCC2`?
S1P1 ag-PAM: 59; S1P3 ag: 23*; MMP13 inh: -3

How did CC(NS(=O)(=O)c1ccc(F)cc1)C(c1cccs1)N1CCN(C)CC1 (stereo not drawn) do in these assays?
MMP13 inh: 4

How did C=CCN=C(C)C1=C(O)CCC1=O do in these assays?
S1P1 ag-PAM: 1; Htt clearance: 77*; S1P3 ag: 0; MMP13 inh: -1

What do the screens show for `COc1ccccc1N/C(N)=N/c1nc(CSc2ccc(C)cc2)cc(=O)[nH]1`?
S1P1 ag-PAM: 59*; Htt clearance: 0; S1P3 ag: -1; MMP13 inh: 2

How did c1ccc(N2CCN(c3ncnc4c3oc3ccccc34)CC2)cc1 do in these assays?
S1P1 ag-PAM: 61*; Htt clearance: -26; S1P3 ag: -1; MMP13 inh: -12

Results for CNc1nc(OC)nc(N2CCOCC2)n1 ?
S1P1 ag-PAM: -8; Htt clearance: 31; S1P3 ag: -1; MMP13 inh: -2

How did O=C(Nc1ccc(N2CCCCC2)c(Cl)c1)c1ncn[nH]1 do in these assays?
S1P1 ag-PAM: 127*; S1P3 ag: 0; MMP13 inh: 0

Results for CCOc1nc(C)ccc1-c1noc(-c2ccncc2)n1 ?
S1P1 ag-PAM: 56*; Htt clearance: -4; S1P3 ag: 1; MMP13 inh: -8

Results for CCC(Sc1nnnn1-c1ccccc1)C(=O)NC(C)c1ccccc1 (stereo not drawn) ?
S1P1 ag-PAM: -17; Htt clearance: 71*; S1P3 ag: -1; MMP13 inh: 7

What do the screens show for `CCOC(=O)c1ccc2nc(NC(=O)c3ccco3)sc2c1`?
S1P1 ag-PAM: 63*; Htt clearance: 29; S1P3 ag: 0; MMP13 inh: -11

Results for CC(=O)Nc1cccc(OCC(O)Cn2c(C)nc3ccccc32)c1 (stereo not drawn) ?
Htt clearance: 59

Results for O=C(CSc1nnc(-c2ccccc2)n1Cc1ccco1)Nc1ccc(S(=O)(=O)N2CCCC2)cc1 ?
Htt clearance: 84*

Results for COc1ccc(OCC(=O)Nc2ccc(S(=O)(=O)N3CCOCC3)cc2)cc1 ?
S1P1 ag-PAM: -33; Htt clearance: 87*; S1P3 ag: 0; MMP13 inh: -8

What do the screens show for `O=c1[nH]n(-c2cccc3cccnc23)c(=O)c2ccccc12`?
S1P1 ag-PAM: 8; Htt clearance: -7; S1P3 ag: 1; MMP13 inh: 3

How did CC1(C)Cc2c(cnn2-c2ccccc2)-c2c1c1ccccc1n2CC(O)CBr (stereo not drawn) do in these assays?
Htt clearance: 16

What do the screens show for `CC(C)(C)C(=O)NC1CCN(S(C)(=O)=O)CC1`?
Htt clearance: 40

Results for CCC12CCCN3CCC4(C(=C(C(=O)OC)C1)Nc1ccccc14)C32 (stereo not drawn) ?
S1P1 ag-PAM: -42; S1P3 ag: -1; MMP13 inh: -4

Results for CCN(CC)C(=O)C1CCN(S(=O)(=O)c2ccc3oc4ccccc4c3c2)CC1 ?
S1P1 ag-PAM: 84*; Htt clearance: 27; S1P3 ag: -2; MMP13 inh: -1

What do the screens show for `c1ccc(Nc2ncnc3c2oc2ccccc23)cc1`?
Htt clearance: 72*; S1P3 ag: 0; MMP13 inh: 2

What do the screens show for `CCOCCCn1c(=S)[nH]c2cc3c(cc2c1=O)OCO3`?
MMP13 inh: 1

Results for COc1ccc(N2CCN(CCCNS(=O)(=O)c3c(C)noc3/C=C/N(C)C)CC2)cc1 ?
S1P1 ag-PAM: 8; Htt clearance: 2; S1P3 ag: 0; MMP13 inh: 2

How did CCOc1ccc(-c2nnn(CC(=O)NCc3cccs3)n2)cc1 do in these assays?
S1P1 ag-PAM: 12; Htt clearance: 11; S1P3 ag: 0; MMP13 inh: 9
